The record followed here is ChEMBL document CHEMBL5576109, “Hydantoin derivative dimers as broad-spectrum antimicrobial agents against ESKAPE pathogens with enhanced killing rate and stability” (RSC Med Chem, 2024).

The test system of data set [1] is Escherichia coli. The experiment in a line: Antibacterial activity against Escherichia coli ATCC 25922 assessed as reduction bacterial growth after 16 hrs by TECAN SPARK microplate reader analysis. It is filed as functional. An outline of the steps:
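Single colony grown overnight in 4 mL TSB at 37 °C, diluted 100-fold and grown to mid-log phase. Compounds 2-fold serially diluted in TSB and mixed 1:1 with bacteria in TSB (1 × 10^6 CFU/mL). Incubated 16 h at 37 °C, then A600 read. MIC taken as the lowest concentration giving complete growth inhibition.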

Data set [2] is described as follows: Hemolytic activity in mouse red blood cells assessed as hemolysis incubated for 1 hr by TECAN SPARK microplate reader analysis. The format is toxicity, cell-based, Erythrocyte. Conditions: red blood cells (erythrocytes). In a few lines: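 Mouse RBCs washed three times in 1× PBS by centrifugation (3500 rpm, 10 min) and made up as a 5% v/v suspension. Incubated with 2-fold serially diluted compound in PBS for 1 h at 37 °C, then centrifuged. Supernatant diluted in PBS and A540 read. % hemolysis calculated relative to 1% Triton X-100 (100%) and PBS (0%).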

The test system of data set [3] is Staphylococcus aureus. Kind of data set: Bactericidal activity against Staphylococcus aureus ATCC 29213 assessed as reduction in colony forming units incubated for 15 to 120 mins by time-kill kinetics assay. It is filed as functional, organism-based. The following applies: time 15-120 min. An outline of the steps:
(§1)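 Bacteria grown at 37 °C to mid-log phase and diluted to 1 × 10^6 CFU/mL. […] Mixtures diluted 10^2–10^4-fold and plated on TSB agar; colonies counted after 20 h at 37 °C.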

In data set [4] the test system is Escherichia coli. Kind of data set: Bactericidal activity against Escherichia coli ATCC 25922 assessed as inhibition of bacterial growth at 1 to 4 times of MIC measured within 1 hr mins by time-kill kinetics assay relative to control. The format is functional. In a few lines: as §1
Data set [5] concerns Staphylococcus aureus. The experiment in a line: Bactericidal activity against Staphylococcus aureus ATCC 29213 assessed as reduction in colony forming units at 4 times of MIC within 15 mins by time-kill kinetics assay. The format is functional, organism-based. In a few lines:
as §1

The test system of data set [6] is Escherichia coli. Kind of data set: Bactericidal activity against Escherichia coli ATCC 25922 assessed as reduction in colony forming units at 4 times of MIC measured after 60 mins by time-kill kinetics assay. It is filed as functional, organism-based. An outline of the steps: as §1
For data set [7], the system named is Staphylococcus aureus. Kind of data set: Antibacterial activity against Staphylococcus aureus ATCC 29213 assessed as inhibition of bacterial growth by measuring fold increase in MIC compound preincubated at 40 degree C for 1 hr followed by bacterial culture addition and measured after 16 to 18 hrs by TECAN SPARK microplate reader analysis. It is filed as functional. Conditions: time 16-18 hrs.

Data set [8] deals with Staphylococcus aureus. Kind of data set: Antibacterial activity against Staphylococcus aureus ATCC 29213 assessed as inhibition of bacterial growth by measuring fold increase in MIC compound preincubated at 120 degree C for 1 hr followed by bacterial culture addition and measured after 16 to 18 hrs by TECAN SPARK microplate reader analysis. The following applies: time 16-18 hrs. It is filed as functional.

In data set [9] the test system is Staphylococcus aureus. Kind of data set: Antibacterial activity against Staphylococcus aureus ATCC 29213 assessed as inhibition of bacterial growth by measuring fold increase in MIC measured after 16 to 18 hrs in presence of MgCl2 by TECAN SPARK microplate reader analysis. The format is functional. Conditions: time 16-18 hrs. In a few lines:
(§2)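 Salt/serum stability. Exponential-phase bacteria incubated 16–18 h with compound in medium supplemented with 10 mM NaCl, 10 mM KCl, 10 mM MgCl2, 10% DMEM or 10% FBS. Stability judged from the change in MIC.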

For data set [10], the system named is Staphylococcus aureus. Kind of data set: Antibacterial activity against Staphylococcus aureus ATCC 29213 assessed as inhibition of bacterial growth by measuring fold increase in MIC measured after 16 to 18 hrs in presence of 10% DMEM by TECAN SPARK microplate reader analysis. The format is functional. The following applies: time 16-18 hrs. In a few lines: as §2

The subject of data set [11] is Staphylococcus aureus. The experiment in a line: Antibacterial activity against Staphylococcus aureus ATCC 29213 assessed as inhibition of bacterial growth by measuring fold increase in MIC measured after 16 to 18 hrs in presence of 10% FBS by TECAN SPARK microplate reader analysis. It is filed as functional. The following applies: time 16-18 hrs. An outline of the steps: as §2

Data set [12] relates to Escherichia coli. The experiment in a line: Antibacterial activity against Escherichia coli ATCC 25922 assessed as inhibition of bacterial growth by measuring fold increase in MIC compound preincubated at 80 degree C for 1 hr followed by bacterial culture addition and measured after 16 to 18 hrs by TECAN SPARK microplate reader analysis. It is filed as functional. Conditions: time 16-18 hrs.

The subject of data set [13] is Escherichia coli. The experiment in a line: Antibacterial activity against Escherichia coli ATCC 25922 assessed as inhibition of bacterial growth by measuring fold increase in MIC measured after 16 to 18 hrs in presence of KCl by TECAN SPARK microplate reader analysis. It is filed as functional. The following applies: time 16-18 hrs. In a few lines: as §2
For data set [14], the system named is Escherichia coli. Kind of data set: Antibacterial activity against Escherichia coli ATCC 25922 assessed as inhibition of bacterial growth by measuring fold increase in MIC measured after 16 to 18 hrs in presence of 10% FBS by TECAN SPARK microplate reader analysis. The following applies: time 16-18 hrs. It is filed as functional. An outline of the steps: as §2

The subject of data set [15] is Escherichia coli. The experiment in a line: Induction of cytoplasmic membrane depolarization in Escherichia coli ATCC 25922 assessed as increase in fluorescence intensity by DiSC3(5) staining based analysis. The format is functional, organism-based. In a few lines:
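Mid-log cells washed in 5 mM HEPES/5 mM glucose and resuspended at 10^6 CFU/mL in glucose/HEPES/100 mM KCl (1:1:1). DiSC3(5) added and fluorescence (Ex 622 / Em 670 nm) followed for 30 min at 37 °C until minimal. Compound then added and the fluorescence rise recorded.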

Data set [16] concerns Escherichia coli. The experiment in a line: Induction of ROS generation in Escherichia coli ATCC 25922 assessed as increase in fluorescence intensity incubated for 30 mins by DCFH-DA staining based analysis. The format is functional, organism-based. An outline of the steps:
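Overnight 37 °C cultures washed three times and resuspended in PBS, diluted to OD600 0.1, and mixed with DCFH-DA (5 µM). Treated with a range of compound concentrations for 30 min at 37 °C in the dark. Fluorescence read at Ex 488 / Em 530 nm.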

For data set [17], the system named is Escherichia coli. Kind of data set: Induction of inner membrane permeabilization in Escherichia coli ATCC 25922 assessed as increase in fluorescence intensity incubated for 1 hr by propidium iodide staining based TECAN SPARK microplate reader analysis. It is filed as functional, organism-based. In a few lines: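 Overnight 37 °C cultures resuspended in PBS and diluted to OD600 0.1. Propidium iodide added (5 µM final) for 30 min. Treated with a range of compound concentrations for 1 h in the dark; fluorescence read at Ex 535 / Em 615 nm.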

Data set [18] concerns Escherichia coli. Kind of data set: Induction of outer membrane permeabilization in Escherichia coli ATCC 25922 assessed as increase in fluorescence intensity at 1 to 4 times of MIC incubated for 1 hr by NPN staining based TECAN SPARK microplate reader analysis. It is filed as functional, organism-based. An outline of the steps:
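Overnight E. coli resuspended in PBS and diluted to OD600 0.1. NPN added (10 µM final) for 30 min. Treated with a range of compound concentrations for 1 h in the dark; fluorescence read at Ex 350 / Em 420 nm.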

Data set [19] concerns Staphylococcus aureus. The experiment in a line: Induction of morphological changes in Staphylococcus aureus ATCC 29213 assessed as cell shrinkage at 8 time of MIC for 6 hrs by scanning electron microscopy. It is filed as functional, organism-based. In a few lines: (§3)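 Mid-log cells exposed to compound for 6 h at 37 °C alongside untreated controls. Cells pelleted (3000 rpm, 15 min), washed four times in PBS, and fixed with 2.5% glutaraldehyde. Dehydrated through graded ethanol, critical-point dried and gold-coated, then imaged by SEM.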

In data set [20] the test system is Escherichia coli. Kind of data set: Induction of morphological changes in Escherichia coli ATCC 25922 assessed as cell wrinkled at 8 time of MIC for 6 hrs by scanning electron microscopy. It is filed as functional, organism-based. In a few lines: as §3

SMILES strings stand for the structures. Values after ≈ are worked out from the molar mass of the structure shown. Active and inactive are the calls of the source. The rule behind the calls is not given here.

One may read the MIC as the lowest concentration that inhibits growth of the organism. For orientation: HC50 means the concentration that lyses half of the red blood cells. On to `CCCCCCN1C(=O)[C@H](CCCCNC(=N)N)N(Cc2ccc(-c3ccc(CN4C(=O)N(CCCCCC)C(=O)[C@@H]4CCCCNC(=N)N)cc3)cc2)C1=O`, for which the MIC with Escherichia coli [1] turned out to be 3.91 µg/mL (≈ 5.06 µM). In addition, the HC50 at 1 h in data set [2] turned out to be 61 µg/mL. The Activity entry with Staphylococcus aureus [3], in the data set on Escherichia coli [15], in the data set on Escherichia coli [16] and in the data set with Escherichia coli [17] was “Dose-Dependent Effect” throughout. Also, the “inhibition (INH)” value in the data set on Escherichia coli [4] worked out at 100%. The result in the data set with Staphylococcus aureus [5], with Escherichia coli [6], with Escherichia coli [18], in the data set on Staphylococcus aureus [19] and in the data set on Escherichia coli [20] was Active. Besides, the “fold change (FC)” value in the data set with Staphylococcus aureus [7], with Staphylococcus aureus [8], in the data set on Staphylococcus aureus [9], in the data set with Staphylococcus aureus [10], in the data set on Staphylococcus aureus [11] and in the data set with Escherichia coli [12] was 1 in each case. Further, the “fold change (FC)” value in the data set with Escherichia coli [13] and in the data set with Escherichia coli [14] was 1 each time.
